Source: ChEMBL document CHEMBL4373703 (J Med Chem, 2019)
Values after ≈ are worked out from the molar mass of the structure shown. Active and inactive are the calls of the source. No cut-off for these calls is given here.

Columns and labels:
[1] = Intrinsic clearance in human liver microsomes at 1 uM in presence of NADPH measured up to 30 mins by LC-MS/MS analysis; format: ADME, Microsome; conditions: read-out: CLH
[2] = test system: Rattus norvegicus; assay: Antiarthritic activity in Lewis rat model of collagen-induced arthritis assessed as reduction in ankle histopathological scores at 10 mg/kg, po administered via gavage once daily starting from day 6 to day 16 relative to control; design: scale not given: the % may be the effect or the level left
[3] = test system: Mus musculus; assay: Inhibition of B cell activation in C57BL/6 mouse at 1 mg/kg, po after 24 hr relative to control; format: functional
Method in brief: (§1)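 Normal C57BL/6 mice received a single oral dose of 1 mg/kg and were tested in an in vivo B cell stimulation assay. Inhibition of B cell activation was read at 1 h and 24 h after dosing.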

[4] = Half-life in Mongrel dog plasma at 1 mg/kg, iv or 3 mg/kg, po administered as suspension; format: ADME, organism-based, Canis lupus familiaris
[5] = test system: Mus musculus; assay: Inhibition of B cell activation in C57BL/6 mouse at 1 mg/kg, po after 1 hr relative to control; format: functional; method in brief: as §1
[6] = Tmax in Wistar rat at 10 mg/kg, po administered as suspension; format: ADME, organism-based; conditions: in vivo
[7] = Oral bioavailability in NMRI mouse at 3 mg/kg; format: ADME, organism-based; conditions: in vivo
[8] = Oral bioavailability in Wistar rat at 10 mg/kg; format: ADME, organism-based; conditions: in vivo
[9] = molecular target: Voltage-gated inwardly rectifying potassium channel KCNH2 (Homo sapiens, UniProt Q12809); assay: Inhibition of human ERG expressed in HEK293 cells at -80 mV holding potential by […]; format: cell-based
Sequence of Voltage-gated inwardly rectifying potassium channel KCNH2 (Q12809 whole entry): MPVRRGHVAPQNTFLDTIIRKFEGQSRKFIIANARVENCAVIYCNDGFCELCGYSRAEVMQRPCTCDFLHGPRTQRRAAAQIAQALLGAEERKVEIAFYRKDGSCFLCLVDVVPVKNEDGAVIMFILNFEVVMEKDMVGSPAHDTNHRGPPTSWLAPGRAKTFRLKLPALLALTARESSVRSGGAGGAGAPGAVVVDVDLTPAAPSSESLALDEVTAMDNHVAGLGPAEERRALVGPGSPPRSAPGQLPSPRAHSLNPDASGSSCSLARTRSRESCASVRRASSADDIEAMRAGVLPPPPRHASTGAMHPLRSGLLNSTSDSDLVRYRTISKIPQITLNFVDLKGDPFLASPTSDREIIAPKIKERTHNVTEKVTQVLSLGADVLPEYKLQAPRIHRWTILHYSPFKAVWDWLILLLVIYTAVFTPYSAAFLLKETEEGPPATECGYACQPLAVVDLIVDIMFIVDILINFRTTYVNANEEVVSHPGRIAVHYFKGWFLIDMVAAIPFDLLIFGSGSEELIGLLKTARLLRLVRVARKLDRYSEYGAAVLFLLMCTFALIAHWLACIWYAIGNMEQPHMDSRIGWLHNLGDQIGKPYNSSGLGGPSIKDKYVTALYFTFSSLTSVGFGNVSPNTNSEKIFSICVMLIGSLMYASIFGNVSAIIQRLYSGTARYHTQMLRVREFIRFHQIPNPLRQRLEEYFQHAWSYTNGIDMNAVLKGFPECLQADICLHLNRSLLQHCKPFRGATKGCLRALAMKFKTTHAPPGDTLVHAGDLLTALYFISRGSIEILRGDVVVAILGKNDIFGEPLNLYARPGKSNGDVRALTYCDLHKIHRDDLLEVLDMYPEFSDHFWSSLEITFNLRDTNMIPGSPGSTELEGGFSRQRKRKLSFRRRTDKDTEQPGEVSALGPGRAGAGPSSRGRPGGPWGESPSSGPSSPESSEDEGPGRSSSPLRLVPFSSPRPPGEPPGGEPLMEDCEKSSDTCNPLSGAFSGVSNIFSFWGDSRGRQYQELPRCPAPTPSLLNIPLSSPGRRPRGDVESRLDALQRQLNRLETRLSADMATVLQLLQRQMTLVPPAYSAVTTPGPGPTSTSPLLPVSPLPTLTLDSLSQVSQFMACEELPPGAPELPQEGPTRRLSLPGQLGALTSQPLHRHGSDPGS

[10] = Tmax in Mongrel dog at 3 mg/kg, po administered as suspension; format: ADME, organism-based, Canis lupus familiaris; conditions: in vivo
[11] = test system: Mus musculus; assay: Inhibition of B cell activation in C57BL/6 mouse at 1 mg/kg, po after 0.25 hr relative to control; format: functional
[12] = test system: Rattus norvegicus; assay: Antiarthritic activity in Lewis rat model of collagen-induced arthritis assessed as reduction in ankle histopathological scores at 1 mg/kg, po administered via gavage once daily starting from day 6 to day 16 relative to control; design: scale not given: the % may be the effect or the level left
[13] = test system: Mus musculus; assay: Antiarthritic activity in […] model of collagen-induced arthritis assessed as reduction in ankle swelling at 10 mg/kg, po administered via gavage once daily starting from day 6 to day 16 and measured from day 11 to day 17 by caliper method; format: functional, organism-based
Method in brief: (§2)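 Female Lewis rats with semi-established type II collagen arthritis were dosed by oral gavage once daily on days 6–16 with vehicle (20% hydroxypropyl-beta-cyclodextrin in H2O), test agent (0.3–30 mg/kg) or methotrexate 0.1 mg/kg. Ankle thickness was measured daily by caliper, and animals were terminated on day 17. n = 10 per treatment group, 4 normal controls; ANOVA vs vehicle, P ≤ 0.05.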

[14] = Stability of the compound in plasma (unknown origin) assessed as compound remaining at 4 hrs; format: ADME, cell-free; conditions: read-out: Stability
[15] = molecular target: T1, Tyrosine-protein kinase Tec (Homo sapiens, UniProt P42680); assay: Inhibition of N-terminal His6-tagged human TEC (174 to end aminoacids) expressed in baculovirus infected Sf21 cells at 1 uM; conditions: sf21, 1 µM
T1 sequence (P42680 whole entry): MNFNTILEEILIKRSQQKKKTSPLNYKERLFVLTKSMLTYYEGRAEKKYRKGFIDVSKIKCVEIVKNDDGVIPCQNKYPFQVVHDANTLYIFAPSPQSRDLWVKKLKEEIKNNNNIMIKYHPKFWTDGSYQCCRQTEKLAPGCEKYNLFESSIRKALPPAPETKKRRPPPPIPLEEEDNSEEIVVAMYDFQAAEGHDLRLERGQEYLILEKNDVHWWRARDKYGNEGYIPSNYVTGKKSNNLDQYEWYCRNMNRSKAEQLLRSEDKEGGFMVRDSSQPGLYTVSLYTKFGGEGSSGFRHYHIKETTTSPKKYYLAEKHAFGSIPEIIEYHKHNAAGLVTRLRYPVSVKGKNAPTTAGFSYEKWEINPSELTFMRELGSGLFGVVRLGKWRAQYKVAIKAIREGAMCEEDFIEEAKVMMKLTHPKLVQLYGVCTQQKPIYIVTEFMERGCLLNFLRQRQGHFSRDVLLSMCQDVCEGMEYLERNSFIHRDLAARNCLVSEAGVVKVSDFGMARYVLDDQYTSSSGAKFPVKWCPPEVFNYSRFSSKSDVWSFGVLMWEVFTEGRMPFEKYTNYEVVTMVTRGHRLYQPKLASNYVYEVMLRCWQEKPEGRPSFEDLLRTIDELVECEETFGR

[16] = Tmax in NMRI mouse at 3 mg/kg, po administered as suspension; format: ADME, organism-based; conditions: in vivo
[17] = Apparent permeability across apical to basolateral side in human Caco2 cells at 1 uM incubated for 2 hrs by LC-MS/MS analysis; format: ADME, cell-based; conditions: Caco-2
[18] = test system: Rattus norvegicus; assay: Antiarthritic activity in Lewis rat model of collagen-induced arthritis assessed as reduction in ankle histopathological scores at 3 mg/kg, po administered via gavage once daily starting from day 6 to day 16 relative to control; design: scale not given: the % may be the effect or the level left
[19] = Kinetic solubility of the compound; format: physicochemical; conditions: read-out: Kinetic_solubility
[20] = test system: Mus musculus; assay: Antiarthritic activity in […] model of collagen-induced arthritis assessed as reduction in ankle swelling at 3 mg/kg, po administered via gavage once daily starting from day 6 to day 16 and measured from day 11 to day 17 by caliper method; format: functional, organism-based; method in brief: as §2
[21] = Half-life in Wistar rat plasma at 2 mg/kg, iv or 10 mg/kg, po administered as suspension; format: ADME, organism-based
[22] = test system: Mus musculus; assay: Antiarthritic activity in […] model of collagen-induced arthritis assessed as reduction in ankle swelling at 30 mg/kg, po administered via gavage once daily starting from day 6 to day 16 and measured from day 10 to day 17 by caliper method; format: functional, organism-based; method in brief: as §2
[23] = test system: Rattus norvegicus; assay: Antiarthritic activity in Lewis rat model of collagen-induced arthritis assessed as reduction in ankle histopathological scores at 0.3 mg/kg, po administered via gavage once daily starting from day 6 to day 16 relative to control; design: scale not given: the % may be the effect or the level left
[24] = test system: Rattus norvegicus; assay: Antiarthritic activity in Lewis rat model of collagen-induced arthritis assessed as reduction in ankle histopathological scores at 30 mg/kg, po administered via gavage once daily starting from day 6 to day 16 relative to control; design: scale not given: the % may be the effect or the level left
[25] = Half-life in NMRI mouse plasma at 1 mg/kg, iv or 3 mg/kg, po administered as suspension; format: ADME, organism-based
[26] = Cmax in C57BL/6 mouse at 1 mg/kg, po; format: ADME, organism-based; design: dose 1 mg/kg, route oral; conditions: in vivo

Question: What does the source list for `C=CC(=O)N1CCC(CNc2ncnc(N)c2-c2ccc(Oc3ccccc3)cc2)CC1` [EVOBRUTINIB]?
Answer: microsomal CLint at 1 µM [1]: 110 µL/min/mg; Activity [2]: 63%; inhibition (INH) [3]: 25%; half-life [4]: 1 h; inhibition (INH) [5]: 71%; Tmax [6]: 0.25 to 1 h; bioavailability [7]: ≤ 25%; bioavailability [8]: < 5%; Ki [9]: 3.1 µM; Tmax [10]: 0.25 to 1 h; inhibition (INH) [11]: 17%; Activity [12]: 3%; Activity [13]: Active; remaining at 4 h [14]: 81%; inhibition (INH) [15]: Active; Tmax [16]: 0.25 to 1 h; Papp A→B at 2 h, 1 µM [17]: 22 ×10⁻⁶ cm/s; Activity [18]: 42%; solubility kinetic [19]: 60 µM (≈ 25.8 µg/mL); Activity [20]: Active; half-life [21]: 1 h; Activity [22]: Active; Activity [23]: 1%; Activity [24]: 94%; half-life [25]: 1 h; Cmax [26]: 52 nM
